Measured values reported in ChEMBL document CHEMBL5058577, “EUbOPEN Chemogenomics Library 2 (Multiplex)” (2022).

Test system: Fibroblast
Experiment: Multiplex assay against human fibroblast
Assay type: toxicity, cell-based
Procedure, shortened: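 Live cells were stained at seeding with Hoechst33342, BioTracker Green Microtubule Cytoskeleton Dye, MitoTracker Red and Annexin V Alexa Fluor 680, then imaged on a CQ1 microscope at 37°C and 5% CO2 after compound addition. CellPathfinder machine-learning gating split cells into Hoechst high-intensity objects or normal cells. Normal cells were split into healthy, pyknosed or fragmented nuclei, and pyknosed cells into mitotic or apoptotic. Tubulin, mitochondrial-mass and membrane-permeability phenotypes are per cents of healthy-nucleus cells.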

[1] = 12 h, 1 µM, compound concentration 1 uM, replicate 1
[2] = 12 h, 1 µM, compound concentration 1 uM, replicate 2
[3] = 12 h, 10 µM, compound concentration 10 uM, replicate 1
[4] = 12 h, 10 µM, compound concentration 10 uM, replicate 2
[5] = 24 h, 1 µM, compound concentration 1 uM, replicate 1
[6] = 24 h, 1 µM, compound concentration 1 uM, replicate 2
[7] = 24 h, 10 µM, compound concentration 10 uM, replicate 1
[8] = 24 h, 10 µM, compound concentration 10 uM, replicate 2
[9] = 48 h, 1 µM, compound concentration 1 uM, replicate 1
[10] = 48 h, 1 µM, compound concentration 1 uM, replicate 2
[11] = 48 h, 10 µM, compound concentration 10 uM, replicate 1
[12] = 48 h, 10 µM, compound concentration 10 uM, replicate 2

CC(=O)NCCc1c(Cc2ccccc2)[nH]c2ccccc12 [LUZINDOLE]
Population Apoptotic (%) [1]: 41% | Population Fragmented Nuclei (%) [1]: 15% | Population Healthy Nuclei (%) [1]: 65% | Population Hoechst High Intensity Objects (%) [1]: 1% | Population Membrane Permeable-Phenotype (%) [1]: 2% | Population Mitochondria Different-Phenotype (%) [1]: 7% | Population Mitotic Cells (%) [1]: 58% | Population Normal (%) [1]: 98% | Population Pyknosed Nuclei (%) [1]: 18% | Population Tubulin-Different-Phenotype (%) [1]: 30% | Total Cell Count [1]: 129 | Population Apoptotic (%) [2]: 40% | Population Fragmented Nuclei (%) [2]: 25% | Population Healthy Nuclei (%) [2]: 39% | Population Hoechst High Intensity Objects (%) [2]: 4% | Population Membrane Permeable-Phenotype (%) [2]: 9% | Population Mitochondria Different-Phenotype (%) [2]: 11% | Population Mitotic Cells (%) [2]: 59% | Population Normal (%) [2]: 95% | Population Pyknosed Nuclei (%) [2]: 34% | Population Tubulin-Different-Phenotype (%) [2]: 50% | Total Cell Count [2]: 134 | Population Apoptotic (%) [3]: 19% | Population Fragmented Nuclei (%) [3]: 15% | Population Healthy Nuclei (%) [3]: 69% | Population Hoechst High Intensity Objects (%) [3]: 2% | Population Membrane Permeable-Phenotype (%) [3]: 2% | Population Mitochondria Different-Phenotype (%) [3]: 7% | Population Mitotic Cells (%) [3]: 80% | Population Normal (%) [3]: 97% | Population Pyknosed Nuclei (%) [3]: 15% | Population Tubulin-Different-Phenotype (%) [3]: 42% | Total Cell Count [3]: 140 | Population Apoptotic (%) [4]: 21% | Population Fragmented Nuclei (%) [4]: 26% | Population Healthy Nuclei (%) [4]: 59% | Population Membrane Permeable-Phenotype (%) [4]: 13% | Population Mitochondria Different-Phenotype (%) [4]: 4% | Population Mitotic Cells (%) [4]: 78% | Population Pyknosed Nuclei (%) [4]: 13% | Population Tubulin-Different-Phenotype (%) [4]: 32% | Total Cell Count [4]: 105 | Population Apoptotic (%) [5]: 54% | Population Fragmented Nuclei (%) [5]: 21% | Population Healthy Nuclei (%) [5]: 61% | Population Hoechst High Intensity Objects (%) [5]: 0% | Population Membrane Permeable-Phenotype (%) [5]: 0% | Population Mitochondria Different-Phenotype (%) [5]: 3% | Population Mitotic Cells (%) [5]: 45% | Population Normal (%) [5]: 99% | Population Pyknosed Nuclei (%) [5]: 16% | Population Tubulin-Different-Phenotype (%) [5]: 13% | Total Cell Count [5]: 134 | Population Apoptotic (%) [6]: 45% | Population Fragmented Nuclei (%) [6]: 25% | Population Healthy Nuclei (%) [6]: 47% | Population Hoechst High Intensity Objects (%) [6]: 5% | Population Membrane Permeable-Phenotype (%) [6]: 8% | Population Mitochondria Different-Phenotype (%) [6]: 8% | Population Mitotic Cells (%) [6]: 54% | Population Normal (%) [6]: 94% | Population Pyknosed Nuclei (%) [6]: 26% | Population Tubulin-Different-Phenotype (%) [6]: 50% | Total Cell Count [6]: 137 | Population Apoptotic (%) [7]: 47% | Population Fragmented Nuclei (%) [7]: 15% | Population Healthy Nuclei (%) [7]: 67% | Population Hoechst High Intensity Objects (%) [7]: 2% | Population Membrane Permeable-Phenotype (%) [7]: 1% | Population Mitochondria Different-Phenotype (%) [7]: 5% | Population Mitotic Cells (%) [7]: 52% | Population Normal (%) [7]: 97% | Population Pyknosed Nuclei (%) [7]: 17% | Population Tubulin-Different-Phenotype (%) [7]: 29% | Total Cell Count [7]: 138 | Population Apoptotic (%) [8]: 23% | Population Fragmented Nuclei (%) [8]: 27% | Population Healthy Nuclei (%) [8]: 59% | Population Hoechst High Intensity Objects (%) [8]: 3% | Population Membrane Permeable-Phenotype (%) [8]: 5% | Population Mitochondria Different-Phenotype (%) [8]: 3% | Population Mitotic Cells (%) [8]: 76% | Population Normal (%) [8]: 96% | Population Pyknosed Nuclei (%) [8]: 12% | Population Tubulin-Different-Phenotype (%) [8]: 33% | Total Cell Count [8]: 105 | Population Apoptotic (%) [9]: 75% | Population Fragmented Nuclei (%) [9]: 15% | Population Healthy Nuclei (%) [9]: 72% | Population Hoechst High Intensity Objects (%) [9]: 5% | Population Membrane Permeable-Phenotype (%) [9]: 2% | Population Mitochondria Different-Phenotype (%) [9]: 3% | Population Mitotic Cells (%) [9]: 25% | Population Normal (%) [9]: 94% | Population Pyknosed Nuclei (%) [9]: 12% | Population Tubulin-Different-Phenotype (%) [9]: 24% | Total Cell Count [9]: 134 | Population Apoptotic (%) [10]: 39% | Population Fragmented Nuclei (%) [10]: 27% | Population Healthy Nuclei (%) [10]: 55% | Population Hoechst High Intensity Objects (%) [10]: 8% | Population Membrane Permeable-Phenotype (%) [10]: 9% | Population Mitochondria Different-Phenotype (%) [10]: 5% | Population Mitotic Cells (%) [10]: 60% | Population Normal (%) [10]: 91% | Population Pyknosed Nuclei (%) [10]: 16% | Population Tubulin-Different-Phenotype (%) [10]: 46% | Total Cell Count [10]: 149 | Population Apoptotic (%) [11]: 80% | Population Fragmented Nuclei (%) [11]: 19% | Population Healthy Nuclei (%) [11]: 70% | Population Hoechst High Intensity Objects (%) [11]: 3% | Population Membrane Permeable-Phenotype (%) [11]: 0% | Population Mitochondria Different-Phenotype (%) [11]: 3% | Population Mitotic Cells (%) [11]: 20% | Population Normal (%) [11]: 96% | Population Pyknosed Nuclei (%) [11]: 10% | Population Tubulin-Different-Phenotype (%) [11]: 34% | Total Cell Count [11]: 147 | Population Apoptotic (%) [12]: 54% | Population Fragmented Nuclei (%) [12]: 34% | Population Healthy Nuclei (%) [12]: 54% | Population Hoechst High Intensity Objects (%) [12]: 4% | Population Membrane Permeable-Phenotype (%) [12]: 3% | Population Mitotic Cells (%) [12]: 45% | Population Normal (%) [12]: 95% | Population Tubulin-Different-Phenotype (%) [12]: 50% | Total Cell Count [12]: 111

CN1CCN(c2nc3cc(C(F)(F)F)ccc3n3cccc23)CC1.O=C(O)/C=C\C(=O)O.O=C(O)/C=C\C(=O)O
Population Apoptotic (%) [1]: 50% | Population Fragmented Nuclei (%) [1]: 18% | Population Healthy Nuclei (%) [1]: 71% | Population Hoechst High Intensity Objects (%) [1]: 0% | Population Membrane Permeable-Phenotype (%) [1]: 0% | Population Mitochondria Different-Phenotype (%) [1]: 5% | Population Mitotic Cells (%) [1]: 50% | Population Normal (%) [1]: 99% | Population Pyknosed Nuclei (%) [1]: 9% | Population Tubulin-Different-Phenotype (%) [1]: 27% | Total Cell Count [1]: 146 | Population Apoptotic (%) [2]: 26% | Population Fragmented Nuclei (%) [2]: 24% | Population Healthy Nuclei (%) [2]: 46% | Population Hoechst High Intensity Objects (%) [2]: 6% | Population Membrane Permeable-Phenotype (%) [2]: 6% | Population Mitochondria Different-Phenotype (%) [2]: 4% | Population Mitotic Cells (%) [2]: 73% | Population Normal (%) [2]: 93% | Population Pyknosed Nuclei (%) [2]: 30% | Population Tubulin-Different-Phenotype (%) [2]: 47% | Total Cell Count [2]: 107 | Population Apoptotic (%) [3]: 40% | Population Fragmented Nuclei (%) [3]: 29% | Population Healthy Nuclei (%) [3]: 59% | Population Hoechst High Intensity Objects (%) [3]: 2% | Population Membrane Permeable-Phenotype (%) [3]: 0% | Population Mitochondria Different-Phenotype (%) [3]: 25% | Population Mitotic Cells (%) [3]: 59% | Population Normal (%) [3]: 97% | Population Pyknosed Nuclei (%) [3]: 10% | Population Tubulin-Different-Phenotype (%) [3]: 69% | Total Cell Count [3]: 207 | Population Apoptotic (%) [4]: 60% | Population Fragmented Nuclei (%) [4]: 35% | Population Healthy Nuclei (%) [4]: 41% | Population Hoechst High Intensity Objects (%) [4]: 4% | Population Membrane Permeable-Phenotype (%) [4]: 4% | Population Mitochondria Different-Phenotype (%) [4]: 38% | Population Mitotic Cells (%) [4]: 40% | Population Normal (%) [4]: 95% | Population Pyknosed Nuclei (%) [4]: 22% | Population Tubulin-Different-Phenotype (%) [4]: 85% | Total Cell Count [4]: 117 | Population Apoptotic (%) [5]: 66% | Population Fragmented Nuclei (%) [5]: 16% | Population Healthy Nuclei (%) [5]: 72% | Population Hoechst High Intensity Objects (%) [5]: 1% | Population Membrane Permeable-Phenotype (%) [5]: 0% | Population Mitochondria Different-Phenotype (%) [5]: 2% | Population Mitotic Cells (%) [5]: 33% | Population Normal (%) [5]: 98% | Population Pyknosed Nuclei (%) [5]: 10% | Population Tubulin-Different-Phenotype (%) [5]: 23% | Total Cell Count [5]: 142 | Population Apoptotic (%) [6]: 40% | Population Fragmented Nuclei (%) [6]: 35% | Population Healthy Nuclei (%) [6]: 42% | Population Hoechst High Intensity Objects (%) [6]: 6% | Population Membrane Permeable-Phenotype (%) [6]: 7% | Population Mitochondria Different-Phenotype (%) [6]: 7% | Population Mitotic Cells (%) [6]: 59% | Population Normal (%) [6]: 93% | Population Pyknosed Nuclei (%) [6]: 22% | Population Tubulin-Different-Phenotype (%) [6]: 43% | Total Cell Count [6]: 104 | Population Apoptotic (%) [7]: 77% | Population Fragmented Nuclei (%) [7]: 24% | Population Healthy Nuclei (%) [7]: 64% | Population Hoechst High Intensity Objects (%) [7]: 6% | Population Membrane Permeable-Phenotype (%) [7]: 0% | Population Mitochondria Different-Phenotype (%) [7]: 32% | Population Mitotic Cells (%) [7]: 22% | Population Normal (%) [7]: 93% | Population Pyknosed Nuclei (%) [7]: 10% | Population Tubulin-Different-Phenotype (%) [7]: 75% | Total Cell Count [7]: 214 | Population Apoptotic (%) [8]: 63% | Population Fragmented Nuclei (%) [8]: 37% | Population Healthy Nuclei (%) [8]: 43% | Population Hoechst High Intensity Objects (%) [8]: 1% | Population Membrane Permeable-Phenotype (%) [8]: 6% | Population Mitotic Cells (%) [8]: 36% | Population Normal (%) [8]: 98% | Population Pyknosed Nuclei (%) [8]: 19% | Population Tubulin-Different-Phenotype (%) [8]: 86% | Total Cell Count [8]: 117 | Population Apoptotic (%) [9]: 44% | Population Fragmented Nuclei (%) [9]: 25% | Population Healthy Nuclei (%) [9]: 63% | Population Hoechst High Intensity Objects (%) [9]: 2% | Population Membrane Permeable-Phenotype (%) [9]: 1% | Population Mitochondria Different-Phenotype (%) [9]: 2% | Population Mitotic Cells (%) [9]: 55% | Population Normal (%) [9]: 97% | Population Pyknosed Nuclei (%) [9]: 11% | Population Tubulin-Different-Phenotype (%) [9]: 22% | Total Cell Count [9]: 162 | Population Apoptotic (%) [10]: 42% | Population Fragmented Nuclei (%) [10]: 37% | Population Healthy Nuclei (%) [10]: 40% | Population Hoechst High Intensity Objects (%) [10]: 3% | Population Membrane Permeable-Phenotype (%) [10]: 0% | Population Mitotic Cells (%) [10]: 57% | Population Normal (%) [10]: 96% | Population Pyknosed Nuclei (%) [10]: 21% | Population Tubulin-Different-Phenotype (%) [10]: 57% | Total Cell Count [10]: 102 | Population Apoptotic (%) [11]: 77% | Population Fragmented Nuclei (%) [11]: 22% | Population Healthy Nuclei (%) [11]: 68% | Population Hoechst High Intensity Objects (%) [11]: 7% | Population Membrane Permeable-Phenotype (%) [11]: 0% | Population Mitochondria Different-Phenotype (%) [11]: 28% | Population Mitotic Cells (%) [11]: 22% | Population Normal (%) [11]: 92% | Population Pyknosed Nuclei (%) [11]: 9% | Population Tubulin-Different-Phenotype (%) [11]: 77% | Total Cell Count [11]: 211 | Population Apoptotic (%) [12]: 63% | Population Fragmented Nuclei (%) [12]: 33% | Population Healthy Nuclei (%) [12]: 57% | Population Hoechst High Intensity Objects (%) [12]: 5% | Population Membrane Permeable-Phenotype (%) [12]: 1% | Population Mitochondria Different-Phenotype (%) [12]: 23% | Population Mitotic Cells (%) [12]: 36% | Population Normal (%) [12]: 94% | Population Tubulin-Different-Phenotype (%) [12]: 85% | Total Cell Count [12]: 118
